According to ChEMBL document CHEMBL1914395, “Design, synthesis, and biological evaluation of callophycin A and analogues as potential chemopreventive and anticancer agents” (Bioorg Med Chem, 2011):
pIC50: −log10 of the molar value.

target: T1, Nitric oxide synthase, inducible (Mus musculus) (UniProt P29477); assay: Inhibition of iNOS-mediated nitric oxide production in LPS-stimulated mouse RAW 264.7 cells assessed as cell survival at 50 uM pretreated 15 mins before LPS challenge measured after 20 hrs relative to control; type: cell-based; conditions: not given
T1 sequence (whole entry): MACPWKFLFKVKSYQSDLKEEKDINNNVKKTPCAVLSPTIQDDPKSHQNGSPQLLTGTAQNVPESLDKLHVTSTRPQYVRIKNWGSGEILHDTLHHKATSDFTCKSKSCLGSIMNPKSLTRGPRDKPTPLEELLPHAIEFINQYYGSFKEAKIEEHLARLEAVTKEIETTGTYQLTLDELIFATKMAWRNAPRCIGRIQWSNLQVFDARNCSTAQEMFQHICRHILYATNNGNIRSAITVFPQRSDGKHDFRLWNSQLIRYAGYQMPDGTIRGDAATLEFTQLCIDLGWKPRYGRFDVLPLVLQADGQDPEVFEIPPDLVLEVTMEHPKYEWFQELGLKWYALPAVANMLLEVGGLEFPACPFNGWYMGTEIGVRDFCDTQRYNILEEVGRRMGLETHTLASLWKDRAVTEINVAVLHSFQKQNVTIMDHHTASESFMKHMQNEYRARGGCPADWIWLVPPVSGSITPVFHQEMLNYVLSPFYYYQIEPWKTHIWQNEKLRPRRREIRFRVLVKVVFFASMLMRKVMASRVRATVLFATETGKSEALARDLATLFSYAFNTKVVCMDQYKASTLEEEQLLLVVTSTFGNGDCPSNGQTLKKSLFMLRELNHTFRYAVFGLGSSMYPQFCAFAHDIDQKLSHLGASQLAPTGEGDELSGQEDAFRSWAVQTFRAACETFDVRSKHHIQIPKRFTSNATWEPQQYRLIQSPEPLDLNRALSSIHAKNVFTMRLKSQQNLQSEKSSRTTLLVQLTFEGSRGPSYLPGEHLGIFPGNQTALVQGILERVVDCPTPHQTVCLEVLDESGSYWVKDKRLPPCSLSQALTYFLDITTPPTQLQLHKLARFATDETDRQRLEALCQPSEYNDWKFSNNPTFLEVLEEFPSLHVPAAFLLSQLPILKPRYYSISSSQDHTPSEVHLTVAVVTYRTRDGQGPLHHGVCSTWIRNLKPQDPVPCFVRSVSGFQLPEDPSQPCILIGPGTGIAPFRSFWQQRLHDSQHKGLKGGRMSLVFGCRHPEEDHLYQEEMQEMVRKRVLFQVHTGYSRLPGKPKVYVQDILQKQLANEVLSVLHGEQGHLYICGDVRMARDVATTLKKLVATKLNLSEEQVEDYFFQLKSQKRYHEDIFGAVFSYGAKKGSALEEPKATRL
Summary of the method: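 RAW 264.7 cells were incubated at 37°C, 5% CO2 for 24 h. They were then exposed to compound for 15 min before LPS (1 μg/mL) was added for 20 h. Cytotoxicity was measured by SRB staining under the same conditions. Survival is expressed as % relative to vehicle-treated controls at 50 μM.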

Row | Structure (SMILES) | Survival [%]
1 | O=C(O)[C@H]1Cc2c([nH]c3ccccc23)CN1Cc1ccc(O)cc1 | 94.7
2 | C#CCN1Cc2[nH]c3ccccc3c2C[C@H]1C(=O)OC | 84.4
3 | C=CCOC(=O)N1Cc2[nH]c3ccccc3c2C[C@@H]1C(=O)O | 134
4 | O=C(O)[C@@H]1Cc2c([nH]c3ccccc23)CN1S(=O)(=O)c1ccc(Br)cc1 | 80.6

target: NAD(P)H dehydrogenase [quinone] 1 (Mus musculus) (UniProt Q64669); assay: Induction of quinone reductase 1 activity in mouse Hepa-1c1c7 cells assessed as cell survival at 50 uM by MTT assay relative to control; type: cell-based; conditions: not given
Sequence (Q64669 whole entry): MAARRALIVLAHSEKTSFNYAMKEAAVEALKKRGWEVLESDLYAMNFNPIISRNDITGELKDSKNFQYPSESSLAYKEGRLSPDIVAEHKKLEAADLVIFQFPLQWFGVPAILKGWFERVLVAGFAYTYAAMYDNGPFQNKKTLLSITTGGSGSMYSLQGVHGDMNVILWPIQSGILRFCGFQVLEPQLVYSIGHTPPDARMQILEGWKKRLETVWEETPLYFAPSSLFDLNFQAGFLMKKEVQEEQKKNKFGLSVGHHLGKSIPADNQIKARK

Row | Structure (SMILES) | Survival [%]
5 | O=C(O)[C@H]1Cc2c([nH]c3ccccc23)CN1Cc1ccc(O)cc1 | 91.2
6 | C#CCN1Cc2[nH]c3ccccc3c2C[C@H]1C(=O)OC | 89.6
7 | C=CCOC(=O)N1Cc2[nH]c3ccccc3c2C[C@@H]1C(=O)O | 93.8
8 | O=C(O)[C@@H]1Cc2c([nH]c3ccccc23)CN1S(=O)(=O)c1ccc(Br)cc1 | 97.8

target: NAD(P)H dehydrogenase [quinone] 1 (Mus musculus) (UniProt Q64669); assay: Induction of quinone reductase 1 activity in mouse Hepa-1c1c7 cells at 50 uM by MTT assay relative to untreated control; type: cell-based; conditions: not given
Summary of the method: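 Hepa 1c1c7 murine hepatoma cells treated with compound at 50 μM. QR1 measured by NADPH-dependent, menadiol-mediated reduction of MTT to formazan. Protein measured by crystal violet staining of identical plates. Specific activity is nmol formazan per mg protein per min. Induction ratio is treated versus DMSO-treated control.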

Row | Structure (SMILES) | Ratio
9 | O=C(O)[C@H]1Cc2c([nH]c3ccccc23)CN1Cc1ccc(O)cc1 | 1.5
10 | C#CCN1Cc2[nH]c3ccccc3c2C[C@H]1C(=O)OC | 1.7
11 | C=CCOC(=O)N1Cc2[nH]c3ccccc3c2C[C@@H]1C(=O)O | 1.9
12 | O=C(O)[C@@H]1Cc2c([nH]c3ccccc23)CN1S(=O)(=O)c1ccc(Br)cc1 | 1.3

target: T2, Aromatase (Homo sapiens, UniProt P11511); assay: Inhibition of aromatase at 50 uM after 10 mins preincubation by plate reader relative to control; conditions: not given
T2 sequence (P11511 whole entry): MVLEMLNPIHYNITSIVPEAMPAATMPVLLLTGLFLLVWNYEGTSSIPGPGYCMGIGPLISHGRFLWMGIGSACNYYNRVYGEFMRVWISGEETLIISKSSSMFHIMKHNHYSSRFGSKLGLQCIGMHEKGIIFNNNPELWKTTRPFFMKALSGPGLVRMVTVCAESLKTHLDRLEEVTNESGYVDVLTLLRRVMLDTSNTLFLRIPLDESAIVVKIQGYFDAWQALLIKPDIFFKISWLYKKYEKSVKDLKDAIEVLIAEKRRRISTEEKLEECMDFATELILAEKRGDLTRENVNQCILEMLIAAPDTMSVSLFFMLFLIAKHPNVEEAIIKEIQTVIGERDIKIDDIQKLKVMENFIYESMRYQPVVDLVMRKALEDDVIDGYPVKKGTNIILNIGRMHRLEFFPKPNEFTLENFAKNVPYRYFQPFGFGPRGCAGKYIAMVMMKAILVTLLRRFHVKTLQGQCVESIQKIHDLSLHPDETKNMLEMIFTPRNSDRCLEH
Summary of the method: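 CYP19 enzyme. Compound pre-incubated 10 min with an NADPH-regenerating system (NADP+, glucose 6-phosphate, G6PDH, MgCl2, albumin) in 50 mM potassium phosphate pH 7.4. Enzyme and 0.4 μM dibenzylfluorescein substrate then added, 30 min at 37 °C. Quenched with 2 N NaOH and incubated a further 2 h at 37 °C. Fluorescence read at ex 485/em 530 nm. Compound tested at 50 μM.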

Row | Structure (SMILES) | inhibition at 50 µM [%]
13 | O=C(O)[C@H]1Cc2c([nH]c3ccccc23)CN1Cc1ccc(O)cc1 | 38.4
14 | C#CCN1Cc2[nH]c3ccccc3c2C[C@H]1C(=O)OC | 24.4
15 | C=CCOC(=O)N1Cc2[nH]c3ccccc3c2C[C@@H]1C(=O)O | 32.9
16 | O=C(O)[C@@H]1Cc2c([nH]c3ccccc23)CN1S(=O)(=O)c1ccc(Br)cc1 | 23.2

test system: MCF7; assay: Antiproliferative activity against human MCF7 cells assessed as survival at 50 uM after 72 hrs by SRB assay relative to control; type: functional; conditions: MCF7, 72 h, read-out: Survival
Summary of the method: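 MCF7 cells (1 × 10^4 per well) were plated onto compound and kept at 37°C, 5% CO2 for 72 h. Cells were fixed in 10% TCA for 30 min and stained with 0.4% SRB in 1% acetic acid for 30 min. Bound dye was dissolved in 10 mM Tris (pH 10.0) and read at 515 nm. Survival is given as % of DMSO-treated controls, screened at 50 μM.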

Row | Structure (SMILES) | viability at 50 µM [%]
17 | O=C(O)[C@H]1Cc2c([nH]c3ccccc23)CN1Cc1ccc(O)cc1 | 71.1
18 | C#CCN1Cc2[nH]c3ccccc3c2C[C@H]1C(=O)OC | 81.1
19 | C=CCOC(=O)N1Cc2[nH]c3ccccc3c2C[C@@H]1C(=O)O | 102
20 | O=C(O)[C@@H]1Cc2c([nH]c3ccccc23)CN1S(=O)(=O)c1ccc(Br)cc1 | 77

target: T3, Nitric oxide synthase, inducible (Mus musculus, UniProt P29477); assay: Inhibition of iNOS-mediated nitric oxide production in LPS-stimulated mouse RAW 264.7 cells pretreated 15 mins before LPS challenge measured after 20 hrs relative to control; type: cell-based; conditions: not given
T3 sequence (P29477 whole entry): T1 sequence (whole entry)
Summary of the method: (§1)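 RAW 264.7 cells cultured 24 h at 37°C, then given serially diluted compounds for 15 min before LPS (1 μg/mL) for 20 h. Nitrite in the medium measured with Griess reagent at 540 nm against a sodium nitrite standard curve. Cytotoxicity checked by SRB under the same conditions.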

Row | Structure (SMILES) | pIC50
21 | O=C(O)[C@@H]1Cc2c([nH]c3ccccc23)CN1S(=O)(=O)c1ccc(Br)cc1 | 4.30

test system: HEK293; assay: Inhibition of TNF-alpha-induced NFkappaB activation in human HEK293 cells assessed as cell survival at 50 uM after 6 hrs by luciferase assay relative to control; type: cell-based; conditions: not given

Row | Structure (SMILES) | Survival [%]
22 | O=C(O)[C@H]1Cc2c([nH]c3ccccc23)CN1Cc1ccc(O)cc1 | 133
23 | C#CCN1Cc2[nH]c3ccccc3c2C[C@H]1C(=O)OC | 117
24 | C=CCOC(=O)N1Cc2[nH]c3ccccc3c2C[C@@H]1C(=O)O | 204
25 | O=C(O)[C@@H]1Cc2c([nH]c3ccccc23)CN1S(=O)(=O)c1ccc(Br)cc1 | 247

test system: HEK293; assay: Inhibition of TNF-alpha-induced NFkappaB activation in human HEK293 cells at 50 uM after 6 hrs by luciferase assay relative to control; type: cell-based; conditions: not given
Summary of the method: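 Cells incubated 6 h with TNFα plus test compound, then luciferase activity measured. Results expressed as percent of TNFα-treated control. Screening concentration 50 μM.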

Row | Structure (SMILES) | inhibition [%]
26 | O=C(O)[C@H]1Cc2c([nH]c3ccccc23)CN1Cc1ccc(O)cc1 | 54.6
27 | C#CCN1Cc2[nH]c3ccccc3c2C[C@H]1C(=O)OC | 21.1
28 | C=CCOC(=O)N1Cc2[nH]c3ccccc3c2C[C@@H]1C(=O)O | 49.4
29 | O=C(O)[C@@H]1Cc2c([nH]c3ccccc23)CN1S(=O)(=O)c1ccc(Br)cc1 | 55.4

target: T1, Nitric oxide synthase, inducible (Mus musculus); assay: Inhibition of iNOS-mediated nitric oxide production in LPS-stimulated mouse RAW 264.7 cells at 50 uM pretreated 15 mins before LPS challenge measured after 20 hrs relative to control; type: cell-based; conditions: not given; summary of the method: as §1

Row | Structure (SMILES) | inhibition [%]
30 | O=C(O)[C@H]1Cc2c([nH]c3ccccc23)CN1Cc1ccc(O)cc1 | 27.8
31 | C#CCN1Cc2[nH]c3ccccc3c2C[C@H]1C(=O)OC | 22.3
32 | C=CCOC(=O)N1Cc2[nH]c3ccccc3c2C[C@@H]1C(=O)O | -4
33 | O=C(O)[C@@H]1Cc2c([nH]c3ccccc23)CN1S(=O)(=O)c1ccc(Br)cc1 | 50
